# High-throughput results from PubChem BioAssay.
# Shown are actives, neighbours in structure and some others; about 3.1% of the full set was active somewhere.
# PAX8 reporter = inhibitors of PAX8 transcriptional activity in RMG-I cells; AID 652154; RMG-I TPO-luciferase reporter, SteadyGlo, 24 h; 360,000 compounds, 1.2% hits; inhibition, % at 12.6 µM;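 active = mean replicate inhibition at least 60% with every replicate also reaching 60%; inconclusive = only one of the two criteria is met; inactive = mean below 60% and not all replicates reaching 60%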;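 note: luciferase light reporting Pax8 driven TPO promoter activity; plate controls were median of neutral control wells for no effect and mitoxantrone controls for full effect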
# EWS-Fli block = blocks EWS/Fli oncoprotein-driven transcription | A673 NR0B1-luciferase reporter, viability-normalised | inhibition, % at 12.6 µM | 350,000 compounds, 0.67% hits | AID 651661;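 active = mean inhibition of at least 50% after viability correction, with every replicate also passing that limit; inconclusive = mean reaches 50% but only one of two replicates passes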;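 note: firefly luciferase signal divided by Alamar Blue viability fluorescence both relative to DMSO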
# PGC1a acetyl inh = modulators of PGC1a acetylation. U2OS PGC1a acetylation, AlphaScreen anti-acetyl-lysine; with virally co-expressed GCN5 acetyltransferase. inhibition, % at 15.6 µM. 350,000 compounds, 0.17% hits;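 active = every replicate shows inhibition of at least 40%; inconclusive = mean inhibition at least 40% but some replicate below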;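 note: 0% = neutral control wells and 100% = positive control wells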
# FN deposit inh = fibronectin deposition inhibition | AH1F fibroblasts, Alexa488-fibronectin deposition fluorescence, overnight | inhibition, % at 12.6 µM | 350,000 compounds, 0.086% hits | AID 743247;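 active = mean inhibition across replicates of 30% or more, regardless of how many single replicates reach that level; inconclusive = mean under 30% yet at least half of replicates reach 30%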;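 note: positive control wells lacked labelled fibronectin entirely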
#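 Schedule: 1 h cell adhesion before compound, then overnight fibronectin incubation; test system: AH1F fibroblast monolayer depositing Alexa488-labelled fibronectin into matrix; quantity: 10000 AH1F cells per well; probe or stimulus: fluorescent fibronectin at 24 nM final; signal: fluorescence, ex 485 nm, em 525 nm; evaluation: percent inhibition as loss of matrix-bound fibronectin fluorescence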
# HIV Env fusion = blocks HIV Env-driven cell-cell fusion. HeLa-JRFL Env/CEM21 cell fusion, luciferase. 360,000 compounds, 1.1% hits. AID 651610. inhibition, % at 12.3 µM;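 active = mean replicate inhibition score of at least 50 and every replicate individually at or above 50; inconclusive = only one of the two criteria met; inactive = mean below 50 and not all replicates reaching 50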;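 note: 0% = plate neutral controls and 100% = maraviroc near 300 nM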
# FGF22 binding = binders of recombinant human FGF22 by thermal shift. Q9HCT0. 340,000 compounds, 1.5% hits. activity (Tm shift, normalised), % at 9.99 µM. SYPRO orange fluorescence; percent of sucrose octasulfate shift, DMSO zero;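 active = mean Tm shift, scaled 0 neutral to 100 positive control, at about 1.3% or above, every replicate too, limit read from the data; inconclusive = no clear call, values can overlap the other calls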
# Target sequence (Q9HCT0 whole entry, looked up): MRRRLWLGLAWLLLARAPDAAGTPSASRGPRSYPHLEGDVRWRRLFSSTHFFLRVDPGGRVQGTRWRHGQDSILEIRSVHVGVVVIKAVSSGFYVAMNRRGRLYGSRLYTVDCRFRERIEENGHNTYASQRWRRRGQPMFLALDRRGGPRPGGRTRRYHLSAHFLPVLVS
# Active calls of the source: *; ? = inconclusive; · = no result given; ! = not active in a repeat; [ ] = remark or other dose.
SMILES,PAX8 reporter,EWS-Fli block,PGC1a acetyl inh,FN deposit inh,HIV Env fusion,FGF22 binding
Cn1c(=O)oc2cc(S(=O)(=O)N3CCCc4ccccc43)ccc21,53,59*,-1,1,17,0
C[C@@H]1CN([C@@H](C)CO)C(=O)c2cc(NC(=O)Nc3ccc(F)cc3)ccc2O[C@@H]1CN(C)Cc1ccc(Cl)c(Cl)c1,52,2,-4,-1,25[16.7 µM],0
COc1ccc(OC)c(Nc2cc3ccccc3c(=O)[nH]2)c1,9,62*,17,-11,-10,-1
O=C(O)CNS(=O)(=O)/C=C/c1ccccc1,9,-5,2,3,1,1
CC(=O)c1c(O)cc(C)n(-c2ccc(F)cc2)c1=O,-2,5,7,-1,-108,44*
Cc1nc([N+](=O)[O-])c(Br)n1CC(=O)c1ccc(Br)cc1,40,·,64*,7,24,·
CC(C)(C)CC(C)(C)NC(=S)Nc1ccc2nc(-c3ccccn3)c(-c3ccccn3)nc2c1,24,·,-5,-1,58*,·
CCOc1ccc(-c2nc(CSCC(=O)NC3CCN(Cc4ccccc4)CC3)c(C)o2)cc1,26,59*,·,15,-79,0
C[C@@H]1CN([C@H](C)CO)C(=O)c2cccc(NS(=O)(=O)c3ccc(F)cc3)c2O[C@@H]1CN(C)Cc1ccc(C(F)(F)F)cc1,8,9,-6,·,77*[16.7 µM],0
C[C@H]1CCCCO[C@H](CN(C)C(=O)Nc2ccc(C(F)(F)F)cc2)[C@@H](C)CN([C@@H](C)CO)C(=O)c2cc(NC(=O)Nc3ccccc3)ccc2O1,81*,-11,8,-10,64*[16.7 µM],0
C[C@H]1CN([C@@H](C)CO)S(=O)(=O)c2ccc(-c3cccc(F)c3)cc2O[C@@H]1CN(C)S(=O)(=O)c1ccc(F)cc1,·,3,-17,20,27[16.7 µM],0
C[C@H](CO)N1C[C@H](C)[C@@H](CN(C)S(=O)(=O)c2ccccc2F)OCc2ccccc2-c2ccccc2C1=O,·,·,·,3,·,·
C[C@@H]1CN([C@@H](C)CO)C(=O)c2cccc(NC(=O)Nc3ccc(C(F)(F)F)cc3)c2O[C@@H]1CN(C)CC1CCCCC1,·,61*,-7,·,·,-1
C[C@@H]1CN([C@H](C)CO)C(=O)c2cccc(NS(=O)(=O)c3ccc(F)cc3)c2O[C@H]1CN(C)Cc1ccc(-c2ccccc2)cc1,-40,14,3,-4,13[16.7 µM],0
Nc1ccc(-c2nc3ccc(C(=O)O)cc3s2)cc1,103*,84*,·,-6,69*,1
CN(CC1CCOCC1)C(=O)c1ccc2nc(Cc3cccc(Cl)c3)oc2c1,2,·,-2,2,14,0
Fc1ccc(CSc2ccc(-c3ccco3)nn2)cc1,131*,-97,·,-5,·,0
Cc1ccc(NC(=O)COC(=O)c2nn(-c3ccc(Cl)cc3)cc2O)cc1,-97,-2,-7,-11,-41,0
CC(C)NS(=O)(=O)c1ccc(OCC(=O)NC(C)c2ccccc2)cc1 (stereo unspecified),1,7,1,2,-9,0
CCCNC(=O)C[C@@H]1CC[C@@H]2[C@H](COC[C@H](O)CN2Cc2cccc(F)c2)O1,-1,2,1,-22,·,0
C[C@@H]1CN([C@H](C)CO)C(=O)c2ccccc2-c2ccccc2CO[C@@H]1CN(C)Cc1cccc2c1OCCCO2,·,·,·,8,·,·
C[C@@H]1CCCCO[C@@H](CN(C)Cc2ccc3c(c2)OCO3)[C@@H](C)CN([C@@H](C)CO)C(=O)c2cc(NS(=O)(=O)c3ccc(Cl)cc3)ccc2O1,51,69*!,1,-4,-44[16.7 µM],·
COc1ccc(/C=C/C(=O)NCCc2ccc(OC)c(OC)c2)cc1,-5,·,·,3,-7,·
CO[C@H]1CN(C)C(=O)c2cc(NC(=O)C3CCC3)ccc2OC[C@H](C)N(Cc2ccncc2)C[C@@H]1C,·,2,2,0,31[16.7 µM],-1
C[C@H](CO)N1C[C@H](C)[C@@H](CN(C)S(=O)(=O)c2ccccc2)Oc2ccc(NC(=O)Nc3cccc4ccccc34)cc2C1=O,10,3,39,·,8[16.7 µM],0
SMILES,PAX8 reporter,EWS-Fli block,PGC1a acetyl inh,FN deposit inh,HIV Env fusion,FGF22 binding
CCC(=O)N1CC[C@@H]2[C@@H](CO)Nc3ccc(-c4cccc(C#N)c4)cc3[C@@H]21,-1,10,0,-4,·,0
C[C@@H]1CN([C@H](C)CO)S(=O)(=O)c2ccc(C3=CCCCC3)cc2O[C@@H]1CN(C)C(=O)CN(C)C,·,2,-32,10,-4[16.7 µM],1
C[C@@H]1CN([C@H](C)CO)C(=O)c2cccc(NS(=O)(=O)c3ccccc3)c2O[C@H]1CN(C)Cc1ccc(Oc2ccccc2)cc1,4,-6,6,·,-20[16.7 µM],-1
CCN(C(=O)COC(=O)c1ccccc1O)c1nc2ccccc2s1,6,9,-12,-17,·,43*
CN1CCN(C(=O)C[C@@H]2C[C@H]3c4cc(NS(C)(=O)=O)ccc4O[C@H]3[C@H](CO)O2)CC1,3,4,6,-9,-5[16.7 µM],0
C[C@H](CO)N1C[C@H](C)[C@H](CN(C)S(=O)(=O)c2ccc(Cl)cc2)OCCCC[C@H](C)Oc2ccc(NC(=O)Nc3ccccc3)cc2C1=O,65*,-2,2,·,32[16.7 µM],1
C[C@@H]1CCCCO[C@H](CN(C)Cc2ccncc2)[C@H](C)CN([C@@H](C)CO)C(=O)c2cc(NC(=O)c3ccccc3)ccc2O1,70*,58*,5,9,-131[16.7 µM],0
CN1c2ccc(-c3ccc(C#N)cc3)cc2[C@@H]2[C@@H](CCN2C(=O)NC2CCCCC2)[C@H]1CO,-2,14,-12,15,-23[16.7 µM],·
CC(=O)Cc1nsc(NC(=O)c2ccc(-c3cccc(Cl)c3)o2)n1,-8,-15,-8,2,-1,1.4*
COc1cccc(C(=O)Nc2ccc3c(c2)OC[C@H](C)N(C(C)=O)C[C@H](C)[C@@H](OC)CN(C)C3=O)c1,-9,-6,-6,-7,6[16.7 µM],0
Cc1ccc(S(=O)(=O)N2CCCOC2CNC(=O)C(=O)NCCN2CCOCC2)cc1 (stereo unspecified),·,-10,·,-14,6,0
CC1Oc2ccccc2N(CC(=O)Nc2ccc3c(c2)OCO3)C1=O (stereo unspecified),·,·,14,2,-84,·
O=C(Cc1ccccn1)NCC[C@@H]1CC[C@@H](NC(=O)Nc2ccc(F)cc2)[C@H](CO)O1,-6,-1,-3,·,-21[16.7 µM],0
